Screening results as filed in PubChem BioAssay.
CHRM5 antagonist: antagonists of human muscarinic M5 receptor (CHRM5); P08912; CHO-hM5 cells, Fluo-8 calcium fluorescence, ACh EC80; inhibition, % at 3 µM; 360,000 tested, 0.59% active; AID 624040;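 active = inhibition above a per-plate cutoff, the mean of that plate's test compounds plus 3 SD, cut at about 27% in these data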;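 also: 0% = acetylcholine EC80 with DMSO and 100% = DMSO without agonist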
Target sequence (P08912 whole entry, looked up): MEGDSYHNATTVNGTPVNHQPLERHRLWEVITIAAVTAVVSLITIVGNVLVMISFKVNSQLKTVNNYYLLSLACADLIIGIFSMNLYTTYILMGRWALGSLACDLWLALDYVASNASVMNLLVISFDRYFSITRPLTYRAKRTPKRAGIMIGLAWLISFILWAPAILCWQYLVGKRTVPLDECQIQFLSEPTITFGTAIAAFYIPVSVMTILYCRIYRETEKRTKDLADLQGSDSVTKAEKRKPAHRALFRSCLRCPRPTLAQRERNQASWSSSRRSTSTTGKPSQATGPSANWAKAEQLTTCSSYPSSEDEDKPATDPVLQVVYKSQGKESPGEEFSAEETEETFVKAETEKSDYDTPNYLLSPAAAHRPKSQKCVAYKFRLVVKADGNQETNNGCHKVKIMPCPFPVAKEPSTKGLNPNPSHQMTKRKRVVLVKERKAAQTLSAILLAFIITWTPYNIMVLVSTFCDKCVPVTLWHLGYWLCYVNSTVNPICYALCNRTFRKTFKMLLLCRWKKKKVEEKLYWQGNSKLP
CHRM5 agonist: agonists of human muscarinic M5 receptor (CHRM5) | CHO-K1 hM5 cells, Fluo-8 calcium fluorescence; 0% DMSO wells, 100% maximal acetylcholine response | activation, % at 3 µM | 360,000 tested, 0.19% active;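 active = activation above the run's mean over test compounds plus 3 SD, cut at about 23% in these data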;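 also: signal is peak over basal fluorescence ratio across the kinetic read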
M4 antag: blocks acetylcholine activation of human M4 receptor. P08173. AID 624125. 360,000 tested, 0.73% active. CHO-hM4 cells, ACh EC80, Fluo-8 calcium fluorescence. inhibition, % at 3 µM;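 active = inhibition above its plate's cutoff, the mean inhibition of sample wells plus 3 SD, cut at about 27% in these data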;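 also: 0% = acetylcholine EC80 with DMSO and 100% = DMSO without agonist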
M5 PAM: positive allosteric modulators of human muscarinic M5 receptor | P08912 | CHO-K1 hM5, Fluo-8 calcium, ACh EC20 PAM; 0% = ACh EC20, 100% = ACh EC100 | activation, % at 3 µM | AID 624038 | 360,000 tested, 0.3% active;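 active = activation above the run cutoff, the mean activation of all test compounds plus 3 SD, cut at about 18% in these data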
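Assay system: CHO-K1 hM5 cells / Incubation: Fluo-8 loading 80 min at 37 °C plus 30 min room temperature / Technique: Fluo-8 calcium dye fluorescence, kinetic read / Repeats: single replicate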
CHRM4 agonist: agonists of human muscarinic M4 receptor (CHRM4) | activation, % at 3 µM | 360,000 tested, 0.14% active | CHO-K1 hM4/Gqi5, Fluo-8 calcium fluorescence; vehicle 0%, full acetylcholine response 100% | P08173;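 active = activation above the run mean over all test wells plus 3 SD, cut at about 32% in these data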;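 also: peak over basal fluorescence ratio per well then scaled between controls; 0% = DMSO wells and 100% = acetylcholine at EC100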
M4 PAM: potentiates acetylcholine response at human M4 receptor. P08173. CHO-K1 hM4/Gqi5, Fluo-8 calcium fluorescence, ACh EC20; 0% = ACh EC20, 100% = maximal ACh. activation, % at 3 µM. 360,000 tested, 0.4% active. AID 624126;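 active = activation above its plate's cutoff, the mean activation of sample wells plus 3 SD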
Starred values were filed as active, the others as inactive. Compounds with a hit are over-represented: about 1.9% of the library has one in this group of screens.

SMILES	CHRM5 antagonist	CHRM5 agonist	M4 antag	M5 PAM	CHRM4 agonist	M4 PAM
CCOC(=O)Nc1ccc2c(c1)N(C(=O)C(C)N1CCCC1)c1ccccc1CC2 (stereo not drawn)	24	-7	60*	-24	1	-16
CCOC(=O)CCCCCCCCC(=O)Nc1ccc(-n2[nH]c(=O)cc2C)cc1	-1	24*	-17	-11	8	2
CS(=O)(=O)N(CC(=O)N1CCc2ccccc2C1)c1ccccc1Br	17	3	22	1	8	16*
O=[N+]([O-])c1cc(C(F)(F)F)cc([N+](=O)[O-])c1NCCNC(=S)Nc1cccc(F)c1	28*	12	16	-26	18	-31
COCCNCC(=O)N1c2ccccc2Sc2ccccc21	57*	-21	31*	-33	1	-12
O=[N+]([O-])c1ccccc1C=NNc1ccccc1	14	-4	6	1	-1	-2
CC(C)(C#CC(O)(c1ccccc1)c1ccccc1)N1CCCC1	69*	-11	79*	-16	0	-26
COc1ccc(C)cc1Nc1n[n+](-c2ccccc2)c(-c2cc(OC)c(OC)cc2Br)s1	22	-8	-14	-3	1	10
FC(F)(F)c1cc(CCN2CCNC[C@@H]2CC2CCCCC2)cc(C(F)(F)F)c1	26	-11	29*	-39	0	-8
CC(=O)Nc1ccc(NC(=O)C(C)OC(=O)CNC(=O)c2cccs2)cc1 (stereo not drawn)	97*	-8	-2	-32	0	7
COc1cc(/C=C2/CC/C(=C/c3ccc(O)c(OC)c3)C2=O)ccc1O	36*	25*	9	-21	16	-18
COc1cc2c(cc1NC(=O)C(C)Sc1ccc(NC(C)=O)cc1)oc1ccccc12 (stereo not drawn)	30*	6	18	-18	15	-14
O=C(CCCCN1CCCCC1)c1ccccc1	10	-5	4	-5	10	-21
CCC1(CC)NC(=O)N(CC(=O)N2CCc3ccccc32)C1=O	2	-3	-20	20*	0	19*
O=C1Nc2ccc(Br)cc2C12NNc1ccccc1O2 (stereo not drawn)	31*	22	21	-13	24	-6
Cc1cn([C@@H](CCCCNC(=O)OC(C)(C)C)C(=O)NCCCCCCCCCCC(=O)N2CCN(C(=O)OC(C)(C)C)CC2)nn1	19	0	40*	-40	28	-16
CC1CCCC(C)N1C(=O)COC(=O)c1ccc2ccccc2n1 (stereo not drawn)	-2	1	-3	4	0	4
O=C1N[C@@H](c2ccccc2)COC(=O)[C@H](Cc2ccc(F)cc2)CC/C=C/C[C@H]1CC(=O)N(CCO)Cc1ccccc1	5	1	-9	-2	12	-9
Cc1ccc(S(=O)(=O)Nc2cccc(/C=C/C(=O)O)c2)cc1	-1	-3	0	46*	1	8
O=C(NCCc1ccc(Cl)cc1)C1CCN(C(=O)c2ccc(F)cc2)CC1	3	2	-5	2	4	-2
C=C1C(=O)C=C2CN(C(=O)c3ccccc3)[C@@](Cc3ccc(F)cc3)(C(=O)OC)[C@@H]12	93*	81*	96*	-41	143*	-18
Cc1ccc(NC(=O)N2CCCC2C(=O)NCC2CCCO2)cc1 (stereo not drawn)	-1	1	2	0	0	-4
CC(Sc1nnc(C2CC2)n1Cc1ccccc1)C(=O)N1CCNC1=O (stereo not drawn)	-4	0	-3	5	1	3
CN(CCc1ccccc1)C(C(=O)Nc1ccc2c(c1)OCCO2)c1ccnc2ccccc12 (stereo not drawn)	2	5	2	-10	5	-8
CC1CCN(S(=O)(=O)c2cccc(C(=O)Oc3ccc([N+](=O)[O-])cc3)c2)CC1	3	4	-11	5	2	30*
SMILES	CHRM5 antagonist	CHRM5 agonist	M4 antag	M5 PAM	CHRM4 agonist	M4 PAM
Cc1cn([C@H]2C[C@H](O)[C@@H](COS(=O)(=O)O)O2)c(=O)[nH]c1=O	0	-3	-3	8	7	5
CC(C)(C)NC(=O)C(c1ccco1)N(Cc1ccc2c(c1)OCO2)C(=O)c1snc(C(N)=O)c1N (stereo not drawn)	-1	-1	5	-3	9	-5
COc1ccc(-c2csc(C(O)c3ccc(F)c(F)c3)n2)cc1 (stereo not drawn)	14	4	3	-11	33*	-7
COc1ccc(CN2CCN(C3CCC3)CC2CCO)c(C)c1C (stereo not drawn)	19	-10	2	0	1	-2
C/C(=C\c1ccccc1)C(=O)Nc1ccc(Cl)cn1	6	-8	-6	4	0	4
CC(C)C(=O)Nc1ccc(C(=O)Nc2ccc(S(=O)(=O)N3CCOCC3)cc2)cc1	4	-2	-1	6	1	-3
CC1(C(=O)NS(=O)(=O)c2ccccc2Cl)CCN1C(=O)CC1CCCC1 (stereo not drawn)	2	1	-11	0	1	15*
COc1ccc(-c2sc3cc4c(cc3c2C#Cc2ccc(N)cc2)OCO4)cc1	3	26*	5	10	2	19
COc1cccc(CN(C)C(=O)c2cc(COc3ccc4ncccc4c3)on2)c1	40*	4	34*	-35	24	-20
CC(Nc1ncnc2sccc12)c1ccccc1 (stereo not drawn)	33*	6	14	-12	13	-4
CCN(CC)C1=CC2=CC(=C(C#N)C#N)CCC2CC1 (stereo not drawn)	61*	384*	42*	-23	210*	-21
Cc1cc(=O)[nH]c2cc(Cl)ccc12	0	0	6	5	0	9
O=c1cccc2n1Cc1cc3ccccc3nc1-2	11	4	2	0	3	26*
COc1cccc(N=C2NC(=O)/C(=C/c3cc([N+](=O)[O-])ccc3O)S2)c1	2	1	6	1	1	-10
CSc1cccc(CN2CCC(Oc3cccc(C(=O)N4CCCC4)c3)CC2)c1	28*	-8	-3	-15	4	-11
COc1ccc(Cn2ccnc2)cc1[N+](=O)[O-]	-6	-4	3	1	1	-2
O=C1C=C(O)c2cccc(O)c2C1=O	3	4	-2	3	0	4
CC1CCN(CCCCOc2ccc(C(C)(C)C)cc2)CC1	8	0	30*	-11	9	-20
